According to BindingDB's records for doi:10.1016/j.bmcl.2009.08.072 (Glaxosmithkline, 2010):

Legend:
[1] = target: T1, Presenilin-1 (Homo sapiens, UniProt P49768); experiment: Inhibition of gamma-secretase in human SHSY5Y cells expressing human recombinant APP assessed as amyloid beta40 formation by ELISA
How it was run: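 SH-SY5Y cells overexpressing human APP Swedish variant exposed to compound for 48 h; Aβ40 (and Aβ42) in the cell medium quantified by ELISA, either Meso Scale Discovery or AlphaLISA format. Compounds also cross-screened for inhibition of Notch processing.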

[2] = target: T1, Presenilin-1; experiment: Inhibition of gamma-secretase in human SHSY5Y cells expressing human recombinant APP assessed as amyloid beta42 formation by ELISA
How it was run: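 SH-SY5Y cells overexpressing human APP Swedish variant were incubated with compound for 48 h. Secreted Aβ42 and Aβ40 were measured by immunoassay (MSD electrochemiluminescence or AlphaLISA).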

IC50 [1]: 40 nM | IC50 [2]: 40 nM
SMILES: CC(C)[C@H](O)C(=O)N[C@@H](C)C(=O)NC1C(=O)N(C)CCc2ccccc21 (stereo partly drawn) [(2S)-2-hydroxy-3-methyl-N-[(1S)-1-{[(1S)-3-methyl-2-oxo-2,3,4,5-tetrahydro-1H-3-benzazepin-1-yl]carbamoyl}ethyl]butanamide]
